The data set in a line: Toxicity liver stage against HepG2, at 10uM. Type of data set: cell-based. Also on record: test concentration 10 uM, cell line HepG2-A16-CD81EGFP. The settings on record: human, HepG2-A16-CD81EGFP cells; read-out: INHIBITION
In a few lines:
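Uninfected HepG2-A16-CD81EGFP cells, 3 × 10^3 per well, 1536-well, plated on prespotted compound at 10 μM final, parasite-free screening media added to match infected plates; puromycin 10 μM positive, DMSO 0.5% negative; run in parallel with 48 h PbLuc assay at 37 °C, 5% CO2; viability by CellTiter-Glo luminescence, normalized to controls.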
Consider `Cn1c2ccccc2c2ncn(CCCN3CCOCC3)c(=O)c21`, for which the cytotoxicity at 10 µM turned out to be 18.3%. As for `Cc1ccc2c(c1)nc1n2[C@@H](CNC(=O)c2cncnc2)COC1`, the cytotoxicity at 10 µM worked out at 5.6%. With `Cc1ccc(-c2cn3c(n2)CO[C@@H](CNCc2cnn(C)c2)C3)cc1`, the cytotoxicity at 10 µM was -1.23%. Under `COCCN1CC(O)CN(C(=O)c2ccc(SC)cc2)CC1=O` (centres undefined) stands -0.53%; under `CC(C)COC(=O)N1CC(=O)N(CCCc2ccccc2)CC(O)C1` (centres undefined), 0.853%.

On to `COCCNC(=O)CCN1C(=O)CC2(CCCC2)C1=O`, for which the cytotoxicity at 10 µM is 2.34%. Under `CC(C)(C)c1csc(CN2CCN(S(=O)(=O)c3cccnc3)CC2)n1` stands 3.21%; under `CS(=O)(=O)N1CCOC2(CCN(c3ncccn3)CC2)c2ccccc21`, -1.52%. The figure for `c1ccc(N2CCCC3(CCN(Cc4nccs4)C3)C2)nc1` (centres undefined) is 6.94%. Regarding `CS(=O)(=O)Nc1cnn(Cc2cccc(Cl)c2)c1`, the cytotoxicity at 10 µM was -2.44%.

In the case of `COc1ccc(CNc2cc3[nH]c(O)nc3cc2C)cc1`, the cytotoxicity at 10 µM is 18.1%. For `CCCc1nc(CN(C)CCOc2ccccc2)cs1`, the cytotoxicity at 10 µM was -8.53%. The figure for `COc1c(C(=O)NCC(C)Sc2ccccc2)c(C)nn1C` (centres undefined) is 12.1%. `O=C(NCc1cscn1)NC1CCN(c2ncccc2Cl)C1` (centres undefined): the cytotoxicity at 10 µM was -1.24%. For `COc1c(F)cc(CN2CCCC3(CC2)CNC(=O)O3)cc1Cl` (centres undefined), the cytotoxicity at 10 µM turned out to be 0.465%.

For the compound `Cc1cc(C)n(C2CN(C(=O)Cn3c(C)cc(=O)c4ccccc43)C2)n1`, the cytotoxicity at 10 µM was -5.56%. The figure for `O=C1[C@@H]2CN(c3ncnc4sccc34)C[C@]2(C(=O)O)CN1CC1CC1` is 0.977%; for `Cn1cc(CN2CCC[C@]3(C(=O)O)CN(c4cnccn4)CC[C@@H]23)cn1` it is -0.226%; for `COc1ccc(-c2ccnc(N)c2)c(C)c1` it is 6.63%.

On to `CCn1cc(CN2CCCCC2CCn2ccnc2C)cc1C#N` (centres undefined), for which the cytotoxicity at 10 µM is -3.09%.

Turning to `CN(CCO)Cc1nnc(C2CCN(C(=O)c3ccccn3)CC2)n1C`, the cytotoxicity at 10 µM was determined as 0.5%. Under `CC(=O)NCCNc1cc(C)nc2cc(C)nn12` stands -6.91%; under `Cc1nc(N(C)CCN(C)C)c2cnn(C)c2n1`, 4.63%. The figure for `Cc1noc(C(C)C)c1C(=O)NCc1ccc(N(C)C)c(F)c1` is 1.17%; for `Cc1cc(C)c(CNC(=O)NCC(O)c2ccc(Cl)cc2)c(=O)[nH]1` (centres undefined) it is -7.03%. The figure for `Cc1cc(C)c(CNC(=O)NCc2cc(F)cc(F)c2)c(=O)[nH]1` is -4.98%; for `CC(C)(C)c1ncc(C(=O)NCCNC(=O)c2ccc(O)cc2)s1` it is 45.3%; for `CN(C)c1cc(C(=O)N2CCCN(Cc3nccn3C)CC2)ccn1` it is -1.56%.

As for `COc1ccccc1C(NCc1ccc(SC)cc1)c1nccn1C` (centres undefined), the cytotoxicity at 10 µM was -11.6%. The figure for `O=C(CCCNc1ncccn1)Nc1cc(C(F)(F)F)c[nH]c1=O` is -1.34%. The figure for `Cc1nc(C)n(C2CCCN(C(=O)c3cc(C4CC4)on3)C2)n1` (centres undefined) is -3.87%. The figure for `N#Cc1cccnc1N1CCCN(C(=O)CCn2cccn2)CC1` is 2.81%; for `CN(C)Cc1nc(C(C)(C)NC(=O)C2CC(=O)N(CC3CC3)C2)no1` (centres undefined) it is -5.9%. In the case of `CCOc1cc(C)nc(N2CCN(C(=O)c3ccnn3C)CC2)n1`, the cytotoxicity at 10 µM is -4.37%. Under `CCOC(=O)NC(C(=O)NCc1ccc(N2CCCCC2)nc1)C(C)C` (centres undefined) stands -6.09%; under `O=C(O)C1(Cc2cccc(-c3cccs3)c2)CCCNC1` (centres undefined), 4.43%. The figure for `Cc1cccc(CN2Cc3[nH]nc(COCCO)c3C2)n1` is 0.442%; for `Cc1cccc(CO[C@@H]2C[C@H]3CN(c4ncccn4)CCN3C2)n1` it is 1.39%; for `CC(C)N(C)Cc1cncc2c1CCN(C(=O)c1ccc[nH]1)C2` it is 3.73%.

The record behind these values is ChEMBL document CHEMBL4513216, “Probing the Open Global Health Chemical Diversity Library for Multistage-Active Starting Points for Next-Generation Antimalarials” (ACS Infect Dis, 2020).
